# Tested on: Anaerococcus prevotii
# Experiment: Antimicrobial activity against Anaerococcus prevotii after 48 hrs by agar dilution method
# Assay type: functional
# Method in brief: (§1)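 MICs on clinical anaerobe isolates by the CLSI agar dilution method. Inoculum of 10^5 CFU applied with a Steers replicator. Plates incubated 48 h at 37°C in an anaerobic chamber.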
Structure (SMILES),MIC50 [µg/mL],MIC90 [µg/mL]
CO[C@@]1(NC(=O)C2SC(=C(C(N)=O)C(=O)O)S2)C(=O)N2C(C(=O)O)=C(CSc3nnnn3C)CS[C@@H]21 (stereo not given in full) [CEFOTETAN],1,2

# Tested on: Anaerococcus prevotii
# Experiment: Antimicrobial activity against Anaerococcus prevotii assessed as percent susceptible isolates after 48 hrs by agar dilution method
# Assay type: functional
row,Structure (SMILES),Activity [%]
1,CO[C@@]1(NC(=O)C2SC(=C(C(N)=O)C(=O)O)S2)C(=O)N2C(C(=O)O)=C(CSc3nnnn3C)CS[C@@H]21 (stereo not given in full) [CEFOTETAN],100

# Tested on: Anaerococcus prevotii
# Experiment: Antimicrobial activity against Anaerococcus prevotii assessed as percent resistant isolates after 48 hrs by agar dilution method
# Assay type: functional
# Method in brief: (§2)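 CLSI agar dilution on recent Korean clinical anaerobe isolates. Inoculum 10^5 CFU per spot by replicator. Plates incubated in an anaerobic chamber at 37°C for 48 h. For piperacillin plus tazobactam, tazobactam was held constant at 4 μg/ml. Resistance and susceptibility rates derived from MICs.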
row,Structure (SMILES),Activity [%]
1,CO[C@@]1(NC(=O)C2SC(=C(C(N)=O)C(=O)O)S2)C(=O)N2C(C(=O)O)=C(CSc3nnnn3C)CS[C@@H]21 (stereo not given in full) [CEFOTETAN],0

# Tested on: Peptoniphilus asaccharolyticus
# Experiment: Antimicrobial activity against Peptoniphilus asaccharolyticus assessed as percent susceptible isolates after 48 hrs by agar dilution method
# Assay type: functional
# Method in brief: (§3)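 CLSI agar dilution (M11-A7); inoculum 10^5 CFU applied by replicator; plates incubated anaerobically 48 h at 37°C. For piperacillin-tazobactam, tazobactam held constant at 4 μg/ml.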
row,Structure (SMILES),Activity [%]
1,CO[C@@]1(NC(=O)C2SC(=C(C(N)=O)C(=O)O)S2)C(=O)N2C(C(=O)O)=C(CSc3nnnn3C)CS[C@@H]21 (stereo not given in full) [CEFOTETAN],100

# Tested on: Peptoniphilus asaccharolyticus
# Experiment: Antimicrobial activity against Peptoniphilus asaccharolyticus assessed as percent resistant isolates after 48 hrs by agar dilution method
# Assay type: functional
# Method in brief: as §2
row,Structure (SMILES),Activity [%]
1,CO[C@@]1(NC(=O)C2SC(=C(C(N)=O)C(=O)O)S2)C(=O)N2C(C(=O)O)=C(CSc3nnnn3C)CS[C@@H]21 (stereo not given in full) [CEFOTETAN],0

# Tested on: Finegoldia magna
# Experiment: Antimicrobial activity against Finegoldia magna assessed as percent susceptible isolates after 48 hrs by agar dilution method
# Assay type: functional
# Method in brief: as §3
row,Structure (SMILES),Activity [%]
1,CO[C@@]1(NC(=O)C2SC(=C(C(N)=O)C(=O)O)S2)C(=O)N2C(C(=O)O)=C(CSc3nnnn3C)CS[C@@H]21 (stereo not given in full) [CEFOTETAN],100

# Tested on: Finegoldia magna
# Experiment: Antimicrobial activity against Finegoldia magna assessed as percent resistant isolates after 48 hrs by agar dilution method
# Assay type: functional
# Method in brief: as §2
row,Structure (SMILES),Activity [%]
1,CO[C@@]1(NC(=O)C2SC(=C(C(N)=O)C(=O)O)S2)C(=O)N2C(C(=O)O)=C(CSc3nnnn3C)CS[C@@H]21 (stereo not given in full) [CEFOTETAN],0

# Tested on: Clostridioides difficile
# Experiment: Antimicrobial activity against Clostridium difficile assessed as percent susceptible isolates after 48 hrs by agar dilution method
# Assay type: functional
row,Structure (SMILES),Activity [%]
1,CO[C@@]1(NC(=O)C2SC(=C(C(N)=O)C(=O)O)S2)C(=O)N2C(C(=O)O)=C(CSc3nnnn3C)CS[C@@H]21 (stereo not given in full) [CEFOTETAN],83

# Tested on: Clostridioides difficile
# Experiment: Antimicrobial activity against Clostridium difficile assessed as percent resistant isolates after 48 hrs by agar dilution method
# Assay type: functional
row,Structure (SMILES),Activity [%]
1,CO[C@@]1(NC(=O)C2SC(=C(C(N)=O)C(=O)O)S2)C(=O)N2C(C(=O)O)=C(CSc3nnnn3C)CS[C@@H]21 (stereo not given in full) [CEFOTETAN],17

# Tested on: Schaalia odontolytica
# Experiment: Antimicrobial activity against Actinomyces odontolyticus after 48 hrs by agar dilution method
# Assay type: functional
# Method in brief: as §1
Structure (SMILES),MIC50 [µg/mL],MIC90 [µg/mL]
CO[C@@]1(NC(=O)C2SC(=C(C(N)=O)C(=O)O)S2)C(=O)N2C(C(=O)O)=C(CSc3nnnn3C)CS[C@@H]21 (stereo not given in full) [CEFOTETAN],4,64

# Tested on: Schaalia odontolytica
# Experiment: Antimicrobial activity against Actinomyces odontolyticus assessed as percent susceptible isolates after 48 hrs by agar dilution method
# Assay type: functional
row,Structure (SMILES),Activity [%]
1,CO[C@@]1(NC(=O)C2SC(=C(C(N)=O)C(=O)O)S2)C(=O)N2C(C(=O)O)=C(CSc3nnnn3C)CS[C@@H]21 (stereo not given in full) [CEFOTETAN],85

# Tested on: Schaalia odontolytica
# Experiment: Antimicrobial activity against Actinomyces odontolyticus assessed as percent resistant isolates after 48 hrs by agar dilution method
# Assay type: functional
# Method in brief: as §2
row,Structure (SMILES),Activity [%]
1,CO[C@@]1(NC(=O)C2SC(=C(C(N)=O)C(=O)O)S2)C(=O)N2C(C(=O)O)=C(CSc3nnnn3C)CS[C@@H]21 (stereo not given in full) [CEFOTETAN],15

# Tested on: Actinomyces israelii
# Experiment: Antimicrobial activity against Actinomyces israelii assessed as percent susceptible isolates after 48 hrs by agar dilution method
# Assay type: functional
row,Structure (SMILES),Activity [%]
1,CO[C@@]1(NC(=O)C2SC(=C(C(N)=O)C(=O)O)S2)C(=O)N2C(C(=O)O)=C(CSc3nnnn3C)CS[C@@H]21 (stereo not given in full) [CEFOTETAN],85

# Tested on: Actinomyces israelii
# Experiment: Antimicrobial activity against Actinomyces israelii assessed as percent resistant isolates after 48 hrs by agar dilution method
# Assay type: functional
# Method in brief: as §2
row,Structure (SMILES),Activity [%]
1,CO[C@@]1(NC(=O)C2SC(=C(C(N)=O)C(=O)O)S2)C(=O)N2C(C(=O)O)=C(CSc3nnnn3C)CS[C@@H]21 (stereo not given in full) [CEFOTETAN],15

# Tested on: Schaalia meyeri
# Experiment: Antimicrobial activity against Actinomyces meyeri assessed as percent susceptible isolates after 48 hrs by agar dilution method
# Assay type: functional
row,Structure (SMILES),Activity [%]
1,CO[C@@]1(NC(=O)C2SC(=C(C(N)=O)C(=O)O)S2)C(=O)N2C(C(=O)O)=C(CSc3nnnn3C)CS[C@@H]21 (stereo not given in full) [CEFOTETAN],85

# Tested on: Actinomyces naeslundii
# Experiment: Antimicrobial activity against Actinomyces naeslundii after 48 hrs by agar dilution method
# Assay type: functional
# Method in brief: as §1
Structure (SMILES),MIC50 [µg/mL],MIC90 [µg/mL]
CO[C@@]1(NC(=O)C2SC(=C(C(N)=O)C(=O)O)S2)C(=O)N2C(C(=O)O)=C(CSc3nnnn3C)CS[C@@H]21 (stereo not given in full) [CEFOTETAN],4,64

# Tested on: Actinomyces naeslundii
# Experiment: Antimicrobial activity against Actinomyces naeslundii assessed as percent susceptible isolates after 48 hrs by agar dilution method
# Assay type: functional
row,Structure (SMILES),Activity [%]
1,CO[C@@]1(NC(=O)C2SC(=C(C(N)=O)C(=O)O)S2)C(=O)N2C(C(=O)O)=C(CSc3nnnn3C)CS[C@@H]21 (stereo not given in full) [CEFOTETAN],85

# Tested on: Bifidobacterium adolescentis
# Experiment: Antimicrobial activity against Bifidobacterium adolescentis assessed as percent susceptible isolates after 48 hrs by agar dilution method
# Assay type: functional
row,Structure (SMILES),Activity [%]
1,CO[C@@]1(NC(=O)C2SC(=C(C(N)=O)C(=O)O)S2)C(=O)N2C(C(=O)O)=C(CSc3nnnn3C)CS[C@@H]21 (stereo not given in full) [CEFOTETAN],85

# Tested on: Bifidobacterium adolescentis
# Experiment: Antimicrobial activity against Bifidobacterium adolescentis assessed as percent resistant isolates after 48 hrs by agar dilution method
# Assay type: functional
# Method in brief: as §2
row,Structure (SMILES),Activity [%]
1,CO[C@@]1(NC(=O)C2SC(=C(C(N)=O)C(=O)O)S2)C(=O)N2C(C(=O)O)=C(CSc3nnnn3C)CS[C@@H]21 (stereo not given in full) [CEFOTETAN],0

# Tested on: Bifidobacterium sp.
# Experiment: Antimicrobial activity against Bifidobacterium sp. after 48 hrs by agar dilution method
# Assay type: functional
# Method in brief: as §1
Structure (SMILES),MIC50 [µg/mL],MIC90 [µg/mL]
CO[C@@]1(NC(=O)C2SC(=C(C(N)=O)C(=O)O)S2)C(=O)N2C(C(=O)O)=C(CSc3nnnn3C)CS[C@@H]21 (stereo not given in full) [CEFOTETAN],4,64

# Tested on: Bifidobacterium sp.
# Experiment: Antimicrobial activity against Bifidobacterium sp. assessed as percent susceptible isolates after 48 hrs by agar dilution method
# Assay type: functional
# Method in brief: as §3
row,Structure (SMILES),Activity [%]
1,CO[C@@]1(NC(=O)C2SC(=C(C(N)=O)C(=O)O)S2)C(=O)N2C(C(=O)O)=C(CSc3nnnn3C)CS[C@@H]21 (stereo not given in full) [CEFOTETAN],85

# Tested on: Bifidobacterium sp.
# Experiment: Antimicrobial activity against Bifidobacterium sp. assessed as percent resistant isolates after 48 hrs by agar dilution method
# Assay type: functional
# Method in brief: as §2
row,Structure (SMILES),Activity [%]
1,CO[C@@]1(NC(=O)C2SC(=C(C(N)=O)C(=O)O)S2)C(=O)N2C(C(=O)O)=C(CSc3nnnn3C)CS[C@@H]21 (stereo not given in full) [CEFOTETAN],15

# Tested on: Eggerthella lenta
# Experiment: Antimicrobial activity against Eubacterium lentum after 48 hrs by agar dilution method
# Assay type: functional
# Method in brief: as §3
Structure (SMILES),MIC50 [µg/mL],MIC90 [µg/mL]
CO[C@@]1(NC(=O)C2SC(=C(C(N)=O)C(=O)O)S2)C(=O)N2C(C(=O)O)=C(CSc3nnnn3C)CS[C@@H]21 (stereo not given in full) [CEFOTETAN],4,64

# Tested on: Eubacterium sp.
# Experiment: Antimicrobial activity against Eubacterium sp. assessed as percent susceptible isolates after 48 hrs by agar dilution method
# Assay type: functional
# Method in brief: as §3
row,Structure (SMILES),Activity [%]
1,CO[C@@]1(NC(=O)C2SC(=C(C(N)=O)C(=O)O)S2)C(=O)N2C(C(=O)O)=C(CSc3nnnn3C)CS[C@@H]21 (stereo not given in full) [CEFOTETAN],85

# Tested on: Eubacterium sp.
# Experiment: Antimicrobial activity against Eubacterium sp. assessed as percent resistant isolates after 48 hrs by agar dilution method
# Assay type: functional
# Method in brief: as §2
row,Structure (SMILES),Activity [%]
1,CO[C@@]1(NC(=O)C2SC(=C(C(N)=O)C(=O)O)S2)C(=O)N2C(C(=O)O)=C(CSc3nnnn3C)CS[C@@H]21 (stereo not given in full) [CEFOTETAN],15

# Reference: ChEMBL document CHEMBL1671716, “Antimicrobial susceptibility patterns for recent clinical isolates of anaerobic bacteria in South Korea” (2010)
